PubChem BioAssay
A number with no mark means an inactive call. Active and inactive are the calls of the source.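 The calls were made as follows, unless noted: active = mean duplicate activation above the buffer control mean plus 5 SD of those controls; inactive = the rest.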

How the values were obtained:
[1] = nonspecific flux increase, KCNQ1-free cells – parental CHO cells, counter-screen for KCNQ1 potentiator project (AID 493006;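 active = duplicate-averaged activation above buffer control mean plus 5 SD of those controls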); conditions: parental CHO-K1 cells, FluxOR thallium flux, at 10 µM; hits give high values
In short: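 Material: untransfected host CHO-K1 cells with FluxOR thallium dye. Timing: overnight 37 °C plating, 90 min RT dye, 20 min compound. Detection: kinetic FluxOR fluorescence, 10 s baseline, 110 s after stimulus. Read-out basis: max-minus-min fluorescence over baseline, percent of buffer-to-R-L3 span. Replicates: duplicate wells per compound, percent values averaged.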

[2] = molecular target: Potassium voltage-gated channel subfamily KQT member 1 (Homo sapiens) (UniProt P51787); experiment: enhancement of KCNQ1 channel thallium flux – FluxOR thallium flux, CHO cells, duplicates, confirmation (AID 493007;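 active = potentiation averaged over duplicate wells exceeding buffer-only control mean by more than 3 SD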;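 as to outcome: cells depolarized by a potassium plus thallium sulfate stimulus after compound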); conditions: KCNQ1 cell line, FluxOR thallium flux fluorescence, at 10 µM; hits give high values, % of reference activator effect, buffer zero
Sequence of Potassium voltage-gated channel subfamily KQT member 1 (Homo sapiens) (P51787 whole entry, looked up): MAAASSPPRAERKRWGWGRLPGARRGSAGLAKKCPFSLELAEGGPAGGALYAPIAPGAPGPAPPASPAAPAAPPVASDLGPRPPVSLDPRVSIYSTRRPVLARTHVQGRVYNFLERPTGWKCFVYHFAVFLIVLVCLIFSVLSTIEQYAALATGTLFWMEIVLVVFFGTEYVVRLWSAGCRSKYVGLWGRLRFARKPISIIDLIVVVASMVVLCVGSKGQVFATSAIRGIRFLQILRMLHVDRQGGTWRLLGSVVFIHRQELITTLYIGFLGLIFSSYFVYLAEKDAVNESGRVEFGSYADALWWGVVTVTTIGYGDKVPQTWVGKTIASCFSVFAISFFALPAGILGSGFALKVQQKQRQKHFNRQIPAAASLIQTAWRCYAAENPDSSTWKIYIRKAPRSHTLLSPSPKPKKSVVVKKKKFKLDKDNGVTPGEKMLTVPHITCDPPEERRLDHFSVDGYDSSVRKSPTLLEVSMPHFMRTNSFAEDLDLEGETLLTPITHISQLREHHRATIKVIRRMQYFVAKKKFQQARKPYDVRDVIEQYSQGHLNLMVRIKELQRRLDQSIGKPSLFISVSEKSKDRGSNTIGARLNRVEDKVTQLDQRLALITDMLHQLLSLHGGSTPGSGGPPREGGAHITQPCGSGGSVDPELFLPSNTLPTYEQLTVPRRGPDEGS
In short: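 Test system – KCNQ1-expressing CHO cell line · Incubation – FluxOR dye loading 90 min, compound exposure 20 min, room temperature · Detection – FluxOR Tl+ flux fluorescence, 10 s baseline plus 110 s recording · Controls – buffer-only wells as 0% and R-L3 activator as 100%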

[3] = molecular target: Potassium voltage-gated channel subfamily KQT member 2 (Rattus norvegicus) (UniProt O88943); experiment: KCNQ2 thallium flux enhancement – KCNQ2-CHO-K1 cells, selectivity assay for KCNQ1 potentiator project (AID 493009;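 active = mean duplicate potentiation above the buffer control mean plus 5 SD of buffer wells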;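 also: assay conditions were tuned for KCNQ1 rather than KCNQ2 modulators; signal is max minus min fluorescence divided by baseline after thallium stimulus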); conditions: FluxOR thallium flux fluorescence, at 10 µM; hits give high values, scaled: buffer 0, activator control 100
Sequence of Potassium voltage-gated channel subfamily KQT member 2 (Rattus norvegicus) (O88943 whole entry, looked up): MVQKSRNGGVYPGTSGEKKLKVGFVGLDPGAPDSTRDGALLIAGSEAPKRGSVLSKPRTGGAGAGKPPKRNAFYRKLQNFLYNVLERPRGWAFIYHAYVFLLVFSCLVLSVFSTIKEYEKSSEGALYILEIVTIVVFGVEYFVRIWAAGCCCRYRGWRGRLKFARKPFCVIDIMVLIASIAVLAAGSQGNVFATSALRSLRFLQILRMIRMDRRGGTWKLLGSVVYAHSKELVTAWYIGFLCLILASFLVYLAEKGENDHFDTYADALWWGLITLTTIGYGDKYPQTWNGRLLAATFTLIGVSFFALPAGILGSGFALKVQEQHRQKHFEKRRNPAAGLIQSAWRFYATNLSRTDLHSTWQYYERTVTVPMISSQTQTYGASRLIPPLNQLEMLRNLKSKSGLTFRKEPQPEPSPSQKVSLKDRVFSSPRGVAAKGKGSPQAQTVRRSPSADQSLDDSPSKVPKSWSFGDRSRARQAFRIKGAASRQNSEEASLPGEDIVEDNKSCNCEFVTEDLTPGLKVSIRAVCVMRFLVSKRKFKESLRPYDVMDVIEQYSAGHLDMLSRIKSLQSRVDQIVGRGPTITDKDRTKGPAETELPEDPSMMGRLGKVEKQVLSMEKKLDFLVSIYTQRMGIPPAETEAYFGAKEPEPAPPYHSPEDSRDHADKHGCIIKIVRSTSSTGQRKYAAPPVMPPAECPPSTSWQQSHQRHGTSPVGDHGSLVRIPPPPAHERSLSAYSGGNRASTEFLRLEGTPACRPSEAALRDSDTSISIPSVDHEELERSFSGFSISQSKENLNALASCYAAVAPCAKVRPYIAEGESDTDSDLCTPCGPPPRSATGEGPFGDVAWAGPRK

[4] = molecular target: Potassium voltage-gated channel subfamily KQT member 1 (Homo sapiens) (UniProt P51787); experiment: KCNQ1 activators by electrophysiology – IonWorks patch clamp, KCNQ1-CHO cells, orthogonal assay for KCNQ1 potentiator project, confirmation (AID 493184;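 active = current rise at least 3 SD above the untreated control mean in each of two repeat wells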;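 as to current potentiation: percent change of the same well's current before compound addition so 0% = no change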); conditions: automated patch clamp current, at 10 µM; hits give high values
In short: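 Read-out: Percent current increase versus pre-compound level | Assay system: CHO cells carrying KCNQ1 | Measured by: Automated perforated-patch electrophysiology | Medium: External bath solution at pH 7.4 | Dosing: One dose, 10 µM final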

[5] = molecular target: Potassium voltage-gated channel subfamily E member 1 (Homo sapiens) + Potassium voltage-gated channel subfamily KQT member 1 (Homo sapiens) (UniProt P15382+P51787); experiment: KCNQ1-E1 channel activation – thallium flux, CHO-K1 KCNQ1/E1 cells, selectivity assay for KCNQ1 potentiator project, confirmation (AID 493186); conditions: FluxOR thallium flux, at 10 µM; hits give high values
Sequence of Potassium voltage-gated channel subfamily E member 1 (Homo sapiens) + Potassium voltage-gated channel subfamily KQT member 1 (Homo sapiens) (P51787 whole entry, looked up): as the sequence (P51787 whole entry, looked up) above
In short: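 Test system: CHO-K1 cells with KCNQ1/E1; dosing: one test concentration; signal: FluxOR Tl+ flux fluorescence, kinetic read; incubation: 90-min dye loading then 20-min compound exposure, both at room temperature; read-out basis: percent of R-L3 effect over buffer; replication: duplicate wells per compound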

| SMILES | outcome [1] | outcome [2] | outcome [3] | current potentiation [4] | outcome [5] | outcome [4] | potentiation [2] | potentiation [3] | activation [5] |
| --- | --- | --- | --- | --- | --- | --- | --- | --- | --- |
| Cc1cc(/C=N/n2cnnc2)c(C)n1-c1cc(Cl)ccc1Cl | inactive | inactive | inactive | 18.5% (active) | inactive | – | – | – | – |
| CC(NC(=O)c1ccco1)C(=O)N(C)Cc1ccc(C(F)(F)F)cc1 (stereo not given) | inactive | inactive | inactive | – | inactive | inactive | – | – | – |
| Cc1ccc(-c2csc(NC(=O)Cc3ccc(F)cc3)n2)o1 | inactive | inactive | inactive | – | inactive | inactive | – | – | – |
| Clc1ccc(C2=Nn3c(nnc3-c3n[nH]c4c3CCC4)SC2)cc1Cl | inactive | inactive | inactive | – | inactive | inactive | – | – | – |
| COc1cc(C(=O)CCN2CCC(c3ccccc3)C2)cc(OC)c1OC (stereo not given) | inactive | inactive | inactive | – | inactive | inactive | – | – | – |
| N=c1sccn1CC(=O)Nc1ccc(S(=O)(=O)N2CCOCC2)cc1 | inactive | inactive | inactive | – | inactive | inactive | – | – | – |
| Cc1ccc(-c2nc(=S)c3c(n2Cc2ccco2)CC(C)(C)OC3)cc1 | inactive | inactive | inactive | – | inactive | inactive | – | – | – |
| CC(C)CC(=O)Nc1nnc(SCC(=O)NCc2ccco2)s1 | inactive | inactive | inactive | – | inactive | inactive | – | – | – |
| O=C(NC(=S)Nc1ccccc1N1CCOCC1)c1ccc(-c2cc(Cl)ccc2Cl)o1 | inactive | inactive | inactive | – | inactive | inactive | – | – | – |
| CCOc1cc(CN2CCOCC2)cc(C(C)=O)c1 | inactive | – | inactive | – | inactive | inactive | 23.5% (active) | – | – |
| CSc1ncc(C(=O)Nc2ccccc2Cl)c(C)n1 | inactive | inactive | inactive | – | inactive | inactive | – | – | – |
| Cc1cccc(OCc2n[nH]c(=S)n2C2CCCCC2)c1 | inactive | inactive | inactive | – | inactive | inactive | – | – | – |
| CCOC(=O)c1cc(C)sc1NC(=O)CN1CCN(C(=O)c2ccco2)CC1 | inactive | – | inactive | – | inactive | inactive | 17.5% (active) | – | – |
| Cc1nnnn1/C(=C\c1ccccc1)C(=O)OCC(=O)Nc1ccc(Cl)cc1F | inactive | inactive | inactive | – | inactive | inactive | – | – | – |
| Cc1cc(-c2cccs2)c(C#N)c(=S)[nH]1 | inactive | inactive | inactive | – | inactive | inactive | – | – | – |
| CCOC(=O)c1ccc(N2C(=O)C3ON(c4ccccc4)C(c4ccco4)C3C2=O)cc1 (stereo not given) | inactive | inactive | inactive | – | inactive | inactive | – | – | – |
| CN(C)CCCN(C(=O)CCOc1ccccc1)c1nc2c(F)cccc2s1 | inactive | inactive | inactive | – | inactive | inactive | – | – | – |
| C#CCNc1cc(-c2ccccc2)nc2ncnn12 | inactive | inactive | inactive | – | inactive | inactive | – | – | – |
| CCN(CC)CCSc1nc2ccccc2c(=S)n1-c1ccccc1 | inactive | inactive | inactive | – | inactive | inactive | – | – | – |
| COc1ccc(C(=O)NC(=S)NNC(=O)c2ccc(C)cc2)cc1 | inactive | – | – | – | – | inactive | 142% (active) | 250% (active) | 62.3% (active) |
| S=c1nc[nH]c2c1[nH]c1ccc(Cl)cc12 | inactive | inactive | inactive | – | inactive | inactive | – | – | – |
| Cc1cc(C(=O)CCl)c(C)n1-c1cccc([N+](=O)[O-])c1 | inactive | inactive | inactive | – | inactive | inactive | – | – | – |
| Cn1ccnc1C(=O)c1cccc([N+](=O)[O-])c1 | inactive | – | inactive | – | inactive | inactive | 18.5% (active) | – | – |
| FC(F)(F)c1cccc(CN2CCC(c3cc(-c4cccs4)n[nH]3)CC2)c1 | inactive | inactive | inactive | – | inactive | inactive | – | – | – |
| CC12CCC(C/C1=N\N=C1\NC(=O)/C(=C\c3cccc(Br)c3)S1)C2(C)C (stereo not given) | inactive | – | – | – | inactive | inactive | 51% (active) | 154% (active) | – |
| COc1ccc(OCC(=O)NC(=S)NNC(=O)COc2ccc(Br)cc2Cl)cc1 | inactive | – | inactive | – | inactive | inactive | 18.5% (active) | – | – |
